pKd: −log10 of the molar value.
Tests used:
AURORA-A [1] = target: T1, AURORA-A (Homo sapiens, UniProt O14965); assay: AURORA-A-NanoLuc target engagement assay; format: binding; details: AURORA-A vs AURORA-B, depending on experimental conditions (BRET, Kinobeads)
T1 sequence (O14965 1-403): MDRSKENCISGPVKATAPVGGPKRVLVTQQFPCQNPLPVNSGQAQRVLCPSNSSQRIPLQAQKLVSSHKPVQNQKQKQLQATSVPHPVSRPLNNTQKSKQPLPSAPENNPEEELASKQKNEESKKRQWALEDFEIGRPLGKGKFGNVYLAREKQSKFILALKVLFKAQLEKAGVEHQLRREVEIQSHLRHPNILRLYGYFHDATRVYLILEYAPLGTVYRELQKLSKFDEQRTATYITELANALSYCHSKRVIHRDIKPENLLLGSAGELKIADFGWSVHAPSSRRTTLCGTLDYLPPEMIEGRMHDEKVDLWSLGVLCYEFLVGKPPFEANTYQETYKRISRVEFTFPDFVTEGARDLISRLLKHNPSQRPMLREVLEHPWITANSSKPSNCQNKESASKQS

AURORA-A [2] = target: T1, AURORA-A; assay: Immunoblot of AURORA-A in compound-treated MV4-11 cells; format: cell-based
MV4-11 cells = assay: BrdU/PI flow cytometry, cell cycle distribution of MV4-11 cells; format: cell-based, human; details: 1 µM, 12 hours
Procedure, shortened: (§1)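 Cells were pulsed with 10 µM BrdU for 1 h, washed in ice-cold PBS and fixed overnight in 80% ethanol at −20 °C. After a 1% BSA/PBS-T wash, they were stained 30 min at 37 °C with RNase A (24 µg/ml) and propidium iodide (54 µM), then analysed by flow cytometry. For IMR5, the EtOH-treated cells of the doxycycline-inducible line served as the non-overexpressing cells.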

IMR5 cells = assay: BrdU/PI flow cytometry, cell cycle distribution of IMR5 cells; format: cell-based, human; details: IMR5 cells without ectopic AURORA-A, 1 µM, 18 hours
Procedure, shortened: as §1

AK2 = AK2 (Homo sapiens, UniProt P54819); assay: Kinobead selectivity profiling: AK2; format: binding

difference of affinities for AURORA-A and AURORA-B (AURORA-A [1]): 3- to 50 fold
pKd (AK2): 6.67
Structure (SMILES): COc1cc(Nc2ncc3c(n2)-c2ccc(Cl)cc2C(c2c(F)cccc2OC)=NC3)ccc1C(=O)O [Alisertib, alisertib, reference compound]
reduction of steady-state AURORA-A levels (in words) (AURORA-A [2]): did not decrease AURORA-A levels, but instead substantially increased it
cell cycle distribution (MV4-11 cells): almost all cells arrested in G2/M
cell cycle distribution (IMR5 cells): led to G2/M arrest
